Source: PubChem (several laboratories)
The sample as a whole holds a higher share of hits than the screen did.
Glyco luc inh = N-linked glycosylation inhibition | D54 ERlucT glycosylation luciferase reporter, 24 h; percent of 100 nM tunicamycin response | reporter increase, % at 12.5 µM | hit rate 0.23% among 360,000;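 active means mean luciferase reporter signal, scaled so untreated is 0 and the glycosylation-blocking control 100, at or above a set limit in every replicate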;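 further: luciferase carries N-glycosylation sites so blocking glycosylation raises the light; 0% = median of neutral control wells and 100% = median of 100 nM tunicamycin wells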
ALR H2O2 inh = inhibitors of human sulfhydryl oxidase ALR; P55789; purified ALR, DTT oxidation, H2O2 HRP-luminol luminescence; inhibition, % (no concentration beside the values); hit rate 3.8% among 290,000; AID 485317;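 active means mean replicate inhibition above about 79%, with every replicate also reaching it, limit read from the data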
Target sequence (P55789 whole entry, looked up): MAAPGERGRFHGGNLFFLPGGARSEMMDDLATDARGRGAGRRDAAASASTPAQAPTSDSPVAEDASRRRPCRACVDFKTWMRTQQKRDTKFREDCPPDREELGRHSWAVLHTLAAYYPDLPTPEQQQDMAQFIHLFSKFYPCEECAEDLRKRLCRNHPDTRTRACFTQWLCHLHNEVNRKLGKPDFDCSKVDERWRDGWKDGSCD
T cell modulator = T cell immune modulators affecting CD8 T cell-vesicle binding; 2C CD8+ T cell-vesicle binding, flow cytometry; hits give low values; response (vesicle binding), % at 7 µM; hit rate 0.068% among 330,000;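 active means response, share of CD8 T cells binding vesicles, and their 90th percentile fluorescence all below set limits, cut at about 80% in these data, passing the limit was not always enough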;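 further: values below 100% mean blocked vesicle binding to the CD8+ T cells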
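Material: 2C TCR transgenic mouse naive CD8+ T cells, MACS-purified. Also added: QL9-charged Drosophila Ld/ICAM-1/B7-1 vesicles. Timing: binding 1.5 h at 37 °C. Measured by: high-throughput flow cytometry with anti-B7-1 and anti-CD8 staining. Read-out: percent CD8+ FL2 mean versus row control. Controls: Unloaded micro-vesicles (low), QL9 vesicles with 0.7% DMSO (high).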
An asterisk follows results filed as active; i = inactive; x = not tested or not shown.

SMILES	Glyco luc inh	ALR H2O2 inh	T cell modulator
CCCN(CC(=O)Nc1ccccc1OC)C(=O)CSC(=S)N1CCCC1	2	40	438
O=c1[nH]c(N/N=C/c2ccc(O)cc2)nc2ccccc12	-4	95*	211
Cn1cc(Cc2ccc(C(=O)NC34CC5CC(CC(C5)C3)C4)cn2)c2ccccc21	-4	x	x
Cc1cc(-c2nnc3n2N=C(c2ccc(-c4ccccc4)cc2)CS3)n[nH]1	37*	-11	406
O=C(Nc1ccccc1)/C(=C/c1cccnc1)NC(=O)c1ccccc1	1	-2	386
COc1ccc(CC(=O)N(Cc2ccccc2)c2ccc(C)cc2)cc1S(=O)(=O)N1CCOCC1	21	8	i
CCOC(=O)c1cnc2ccc(OC)cc2c1Nc1ccc(N2CCN(C)CC2)cc1	3	99*	174
Cc1c([C@H]2[C@@H](CC#N)C2(C)C)c2ccccc2n1C	-3	97*	171
CCc1c(C)sc(NC(=O)c2cc(C)no2)c1C#N	3	93*	478
COc1cccc(Nc2nc(NCCO)c3ccccc3n2)c1	2	-10	251
Cc1ccc(NC(=O)CSc2nc(O)cc(=O)n2C)cc1	0	99*	289
COCCNC(=O)C1CCCN(C(=O)COc2ccc(C(C)(C)C)cc2)CC1 (configuration not stated)	3	x	x
COC(=O)c1ccc(-c2nc3cc(N)ccc3o2)cc1	-3	95*	188
COc1ccc(CCN(C)Cc2ccc(C(=O)Nc3ccccc3)cc2)cc1OC	-2	2	303
CC1CCCN(CCC(=O)c2ccc(Br)cc2)C1 (configuration not stated)	3	99*	321
O=C(O)c1cc(N/N=C/c2ccncc2)ccc1Cl	-1	3	124
O=C(NCC(c1cccnc1)N1CCN(c2ccc(F)cc2)CC1)c1ccc2c(c1)OCO2 (configuration not stated)	-1	48	509
Cc1ccc(-n2c(SCC(N)=O)nc(O)cc2=O)cc1	3	0	478
COC(=O)Cn1c2c(c3cc(C)ccc31)CCCC2	-1	-9	244
COc1ccccc1N1CCN(C(=O)c2coc(=O)c(Br)c2)CC1	3	12	i
Cc1c(-c2cc(Br)ccc2O)nc2cc3c(cc2c1C)OCO3	2	x	723
CCN1C(=O)[C@@H]2[C@H](C1=O)[C@@H]1CC(C(=O)OC)=C[C@@H](C(=O)OC)C3C1=C(C(=O)C3(CC)CC)[C@@H]2C (some centres not stated)	x	-5	441
Cc1cc(-c2ccc(Cl)cc2Cl)c(C#N)c(=O)[nH]1	1	-1	185
O=C(O)c1ccc(N/N=C/C=C/c2ccccc2)cc1	-7	92*	138
CN(C(=O)c1ccccc1C(=O)OCC(=O)c1ccc(Br)cc1)c1ccccc1	-5	3	338
SMILES	Glyco luc inh	ALR H2O2 inh	T cell modulator
O=C(CNC1CCCCCC1)Nc1ccc(N2CCCC2)cc1	x	94*	333
CC(=O)C1=C(O)C(=O)N(Cc2ccccc2)C1c1cccs1 (configuration not stated)	-1	2	221
COc1ccc(-c2c(C)nn(Cc3ccccc3)c2N)cc1	3	97*	425
COCC(=O)N(C)C[C@@H]1Oc2cc(-c3ccc(F)cc3)ccc2S(=O)(=O)N([C@H](C)CO)C[C@H]1C	2	x	x
COc1ccc([N+](=O)[O-])cc1NC(=O)C(C)Sc1ccccc1 (configuration not stated)	-3	1	0
Cc1ccc(C(=O)N2CCCC2(C)C(=O)NCC(C)C)cc1F (configuration not stated)	2	x	x
NC(=O)CSc1nnc(Cc2csc(Nc3ccccc3)n2)n1Cc1ccccc1	1	79*	94
Cc1cccc(NC(=O)c2ccc([N+](=O)[O-])o2)c1C	11	-18	228
O=C1OC(c2ccc3ccccc3c2O)(c2ccc3ccccc3c2O)c2ccccc21	-3	x	x
COc1ccc(NC(=S)c2ccc(N(C)C)cc2)cc1	-3	6	121
CSCCC(NS(=O)(=O)c1cccc(C(F)(F)F)c1)C(=O)Nc1ccccc1N1CCCC1 (configuration not stated)	0	4	581
CN1CCN(C(c2ccc(F)cc2)c2ccc3cccnc3c2O)CC1 (configuration not stated)	0	x	x
C(=N\N1CCOCC1)/c1nc(-c2ccccc2)n2ccccc12	1	96*	171
O=C(c1cc(C2CC2)on1)N1CCN(c2ccccc2)CC1	2	86*	428
COCCn1c(SCC(=O)Nc2ccc3c(c2)OCCO3)nc2c(c1=O)SC(C)C2 (configuration not stated)	7	99*	775
O=c1oc2ccccc2n1CSC1=NCCS1	-1	99*	238
O=C(CSC(=S)N1CCCC1)NCC(=O)Nc1ccc(F)c(F)c1	-1	-2	576
CCc1ccc(CN(C(=O)c2ccco2)C2CCS(=O)(=O)C2)cc1 (configuration not stated)	1	0	172
CSc1ccc(-c2nc(CSCC(=O)NC3CC3)c(C)o2)cc1	1	98*	662
O=C(O)C1Cc2[nH]cnc2C(c2ccccc2O)N1 (configuration not stated)	-1	8	168
Cc1noc(C)c1NC(=O)N(C)C[C@@H]1Oc2ncc(Br)cc2C(=O)N([C@@H](C)CO)C[C@H]1C	0	x	x
Cc1ccc(C(=O)NCC(=O)N(C)Cc2ccccc2C)s1	0	x	x
O=C(NC1CCN(C(=O)Nc2ccccc2Cl)CC1)c1cccc(F)c1	0	2	297
COc1cccc(NC(=O)C2CCN(C(=O)NC3CCCCC3)CC2)c1	-2	0	482
Nc1n[nH]c(N)c1N=Nc1ccc(F)cc1	0	86*	369
SMILES	Glyco luc inh	ALR H2O2 inh	T cell modulator
O=C(CN1C(=O)NC2(CCCC2)C1=O)Nc1nc2ccc(F)cc2s1	0	-3	299
CCn1c2ccccc2c2cc(NC(=O)CSc3nnc(-c4cccc(OC)c4)n3N)ccc21	4	3	808
C=CCn1c(-c2cccc(OCC)c2)n[nH]c1=S	4	48	386
Cc1ccc(/C=N/Nc2ccc(C(=O)O)cc2)o1	-4	98*	447
CC(=O)Nc1ccc(-n2c(C)ccc2-c2ccccc2)cc1	1	-72	164
CCN(CC(=O)NCCCN1CCOCC1)S(=O)(=O)c1ccc(Cl)cc1	6	0	221
c1ccc(Sc2ncnc3ccccc23)cc1	1	-17	157
O=C(Nc1ccc(Cl)cc1)c1cc2c(cc1O)[nH]c1ccccc12	-7	-2	67
O=C1c2ccccc2C(=O)N1CCCCNc1ccccc1	3	x	x
Cc1cccc(C(=O)Nc2nnc(-c3ccncc3)o2)c1	2	97*	482
CCC1CCCCN1CCCNC(=O)CN1C(=O)COc2ccccc21 (configuration not stated)	0	0	626
Cc1ccc(/C=N/N2C(=S)SC(C)(C)C2N(O)C(=O)Nc2ccc([N+](=O)[O-])cc2)cc1 (configuration not stated)	-4	-34	533
Cc1c(C(=O)NC(=S)N(Cc2ccccc2)c2ccccn2)cccc1[N+](=O)[O-]	1	x	476
CCN(C(=O)c1cc2c(=O)[nH]c3ccc(C)cc3c2s1)c1cccc(C)c1	-1	-10	0.0*
NC1=NN(c2c(Cl)cc(Cl)cc2Cl)C(=O)C1	-1	x	x
